Sampled rows, rich in hits. Any-hit rate of the full collection: about 1%.
eIF2B yeast act = modulators of yeast eIF2B activity; inhibition, % at 25 µM (by protocol); S. cerevisiae eIF2B-epsilon R284H, GCN4-lacZ luminescence; 27,000 compounds, 0.91% hits;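 active = mutant luminescence inhibited past about 50% while wild type luminescence and mutant growth stay under set limits, limit read from the data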
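Assay system: yeast eIF2B-epsilon R284H mutant carrying GCN4–beta-galactosidase fusion / Buffer or medium: YPD / Incubation: 16 h growth with compound at 30 °C, 90 min Beta-Glo step / Detection: Beta-Glo luminescence after Z-buffer lysis, growth by 595 nm absorbance / Read-out: % inhibition of reporter signal and growth versus controls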
Yeast tox = Inhibits yeast growth, turbidity readout; S. cerevisiae wild-type growth, A595 turbidity, 16 h; growth inhibition, % at 25 µM (by protocol); 30,000 compounds, 0.3% hits; AID 685;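 active = mutant and wild-type yeast strains alike exhibit over 30% growth inhibition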;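 note: 0% = untreated cell controls and 100% = YPD media blanks without cells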
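Test system: Wild-type and eIF2Bepsilon-R284H mutant S. cerevisiae, screened separately | Dosing: Single 25 µM compound dose in 0.2% DMSO | Schedule: 16 h compound exposure during growth at 30 °C | Detection: A595 turbidity | Evaluation: Growth inhibition (%) versus cell controls and blanks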
Starred values were filed as active, the others as inactive.

Results for Cn1c(SCC(=O)N2CCCCC2)nc2cccnc21 ?
eIF2B yeast act: 12

What do the screens show for `Cc1c(Br)cc(-c2nnco2)cc1Br`?
eIF2B yeast act: 19; Yeast tox: 22

How did Cc1noc(C)c1C(=O)Nc1ccc2c(c1)CCC2 do in these assays?
eIF2B yeast act: 65*

Results for O=C(O)c1ccc(CSc2n[nH]c(-c3ccco3)n2)cc1 ?
eIF2B yeast act: 67*; Yeast tox: -13

What do the screens show for `O=C(NCc1ccncc1)c1ccc(Cl)c(S(=O)(=O)N2CCOCC2)c1`?
eIF2B yeast act: 19

Results for COc1ccc(CCN(Cc2nc(-c3ccccc3)no2)Cc2nc(-c3ccccc3)no2)cc1OC ?
eIF2B yeast act: -3; Yeast tox: -12

Results for Cn1c(N)c(C(=O)COC(=O)C2(c3cccc(F)c3)CCCC2)c(=O)n(C)c1=O ?
eIF2B yeast act: 26; Yeast tox: -6

Results for Cc1ccccc1N(CC(=O)NCc1ccncc1)S(C)(=O)=O ?
eIF2B yeast act: 13; Yeast tox: 3

What do the screens show for `Cc1ccc(C)c(/C(O)=C2/C(=O)C(=O)N(CCN3CCOCC3)C2c2ccco2)c1` (configuration not stated)?
eIF2B yeast act: 25; Yeast tox: -23

Results for C/C(=C\C(=O)c1ccccc1)Nc1ccc(O)cc1 ?
eIF2B yeast act: 20; Yeast tox: 15

Results for CCOc1ccc2nc(NS(=O)(=O)Cc3ccccc3)sc2c1 ?
eIF2B yeast act: 16; Yeast tox: 19

What do the screens show for `Oc1ccccc1-c1nnc(-c2ccc(C(F)(F)F)cc2)o1`?
eIF2B yeast act: 53*; Yeast tox: -4

Results for O=S(=O)(Nc1nc2ccc(S(=O)(=O)N3CCCCC3)cc2s1)c1ccccc1 ?
eIF2B yeast act: 22; Yeast tox: 17

Results for CCn1c(CNc2nc3ccccc3n2C(C)C)nc2ccccc21 ?
eIF2B yeast act: 53*; Yeast tox: 8

How did CC(C)(Oc1ccc(Cl)cc1)C(=O)Nc1ccncc1 do in these assays?
Yeast tox: 76*

Results for CCCOc1cccc(C2/C(=C(/O)c3ccncc3)C(=O)C(=O)N2CCCN(C)C)c1 (configuration not stated) ?
eIF2B yeast act: 7; Yeast tox: 16

What do the screens show for `CCOc1ccccc1NC(=O)NS(=O)(=O)c1ccc(C)cc1`?
eIF2B yeast act: 10; Yeast tox: 6

Results for CC(=O)c1cc(F)c(N2CCN(C(=O)COc3ccccc3F)CC2)cc1C ?
eIF2B yeast act: 8; Yeast tox: -1

What do the screens show for `CC(CC(=O)Nc1nc2ccccc2[nH]1)c1ccccc1` (configuration not stated)?
eIF2B yeast act: 1; Yeast tox: 14

How did CCOC(=O)Cc1csc(NC(=O)CCCCCN2C(=O)c3cccc4cccc(c34)C2=O)n1 do in these assays?
eIF2B yeast act: -25; Yeast tox: 20

What do the screens show for `c1ccc(SCc2nc(-c3ccccn3)no2)cc1`?
eIF2B yeast act: 64*; Yeast tox: 18

Results for CC(=O)Nc1ccc(C(=O)N2CCN(C(=O)c3ccco3)CC2)cc1 ?
eIF2B yeast act: 13; Yeast tox: -2

What do the screens show for `COc1ccc(C2=CSC3=NCCN23)cc1F`?
eIF2B yeast act: 65*; Yeast tox: 7

What do the screens show for `Cc1cc(C(=O)N2CCC(C(F)(F)F)n3nccc32)on1` (configuration not stated)?
eIF2B yeast act: -15; Yeast tox: 35

What do the screens show for `CCOC(=O)C1=C(CSc2nc3c(cc2C#N)CN(C)CC3)OC(N)=C(C#N)C1c1ccccc1` (configuration not stated)?
eIF2B yeast act: 18; Yeast tox: -6

Source: PubChem
